# Measurements pooled from the literature.
# Target: Uncharacterized serine/threonine-protein kinase SBK3 (SBK3, Homo sapiens, UniProt P0C264)
# One construct used (P0C264 1-359): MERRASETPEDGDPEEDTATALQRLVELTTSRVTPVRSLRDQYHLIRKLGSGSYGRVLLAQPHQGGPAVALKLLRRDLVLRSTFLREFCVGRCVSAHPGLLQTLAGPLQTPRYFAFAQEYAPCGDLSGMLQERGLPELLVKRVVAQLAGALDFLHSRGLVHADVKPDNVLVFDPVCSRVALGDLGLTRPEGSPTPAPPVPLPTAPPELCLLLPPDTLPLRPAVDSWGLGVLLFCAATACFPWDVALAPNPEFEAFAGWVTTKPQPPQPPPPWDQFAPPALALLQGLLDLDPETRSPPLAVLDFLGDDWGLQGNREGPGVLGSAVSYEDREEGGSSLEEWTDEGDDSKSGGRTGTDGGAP
SMILES,assay,conditions,remaining binding
Cc1cnn2ncc(-c3ccnc(N(C)C)n3)c2c1,binding,1 µM,26%
O=C(NCCCN1CCOCC1)c1ccc(Nc2nccc(-c3cc4ccccc4s3)n2)cc1,"binding, competition with immobilised ligand",1 µM,91%
Nc1ncc2c(n1)-c1c([nH]c3ccc(C#CC4CC4)cc13)CCCC2,"binding, competition with immobilised ligand",1 µM,100%
N[C@@H]1CCN(c2nccc(-c3cnn4ncccc34)n2)C1,binding,1 µM,100%
O=C(Nc1c[nH]nc1C(=O)NC1CCNCC1)c1cc(F)cc(F)c1,"binding, competition with immobilised ligand",1 µM,100%
C=CC(=O)N1CCC(C(=O)NCC(=O)N2CCN(c3nc(-c4cnc(N)nc4C(F)F)nc(N4CCOCC4)n3)CC2)CC1,"binding, competition with immobilised ligand",1 µM,87%
O=C(NCCCN1CCOCC1)c1ccc(Nc2ncc(Cl)c(-c3ccc(Cl)s3)n2)cc1,"binding, competition with immobilised ligand",1 µM,79%
C[C@@H]1CCN(c2nccc(-c3cnn4ncccc34)n2)C1,binding,1 µM,99%
CCCCN(CCCC)C(=O)CN1C[C@@H](c2cc(OC)c3c(c2)OCO3)[C@H](C(=O)O)[C@H]1CC(C)(C)CCC,"cell-free assay, competition with immobilised ligand",1 µM,100%
FC(F)(F)Oc1cccc(-c2cnc3ccc(-c4ccncc4)nn23)c1,"binding, competition with immobilised ligand",5 µM,100%
O=S(=O)(NC1CCC(c2cc(F)ccc2F)(S(=O)(=O)c2ccc(Cl)cc2)CC1)C(F)(F)F (stereo not drawn),"cell-free assay, competition with immobilised ligand",1 µM,93%
COc1cnc(Nc2cccc(S(N)(=O)=O)c2)nc1N1CCN(c2ccccc2)C(=O)C1,"binding, competition with immobilised ligand",1 µM,64%
CN(c1nccc(-c2cnn3ncccc23)n1)C1CC1,binding,1 µM,100%
CO[C@@H](C)c1c(Nc2ccc([C@@H](N(C)C(=O)C3CCS(=O)(=O)CC3)C(F)(F)F)cc2)cnc2cc(Cl)nn12,"cell-free assay, competition with immobilised ligand",1 µM,81%
O=C(c1ccc(Nc2ncc(Cl)c(-c3ccc(Cl)s3)n2)cc1)N1CCC(N2CCCC2)CC1,"binding, competition with immobilised ligand",1 µM,62%
COCCOc1nc(-c2ccc(Cl)nc2)nc2c1CN(C(=O)c1ncn3ccccc13)CC2,"cell-free assay, competition with immobilised ligand",0.1 µM,100%
CN(C)c1ncc(F)c(-c2cnn3ncccc23)n1,binding,1 µM,74%
COc1ccc2c(c1)O[C@H](c1ccc(OC)c(OC)c1)C[C@@H]2NC(=O)C1(c2ccc3c(c2)OC(F)(F)O3)CC1,"cell-free assay, competition with immobilised ligand",1 µM,100%
CCN1CCN(Cc2ccc(C(=O)Nc3ccc(C)c(Oc4ccc5c(c4)CC(=O)N5)c3)cc2C(F)(F)F)CC1,"binding, competition with immobilised ligand",1 µM,100%
CC1CCCN1c1nccc(-c2cnn3ncccc23)n1 (stereo not drawn),binding,1 µM,100%
CS(=O)(=O)c1cc(C2(NC(=O)c3cncc4c3cnn4-c3ccc(F)cc3)CC2)ccn1,"cell-free assay, competition with immobilised ligand",1 µM,100%
